Measured values taken from article PMC12578630 (Nature Microbiology, 2025).
Values after ≈ are worked out from the molar mass of the structure shown. Read-outs that look alike come from different tables or passages of the source.

Experiments:
CRAB QLH-2022-637 = test: Bacterial resistance development, serial passage; format: cell-based, Acinetobacter baumannii; settings: serial passage at 0.5-fold MIC
[1] = Histologic changes in the kidney and colon; format: in vivo, mouse; settings: H&E, infected and treated mice
Summary of the method: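 Tissue fixed in 4% paraformaldehyde for at least 24 h, dehydrated through graded ethanol, cleared in xylene, paraffin-embedded. Sections cut at 4 μm, dried at 60 °C, dewaxed and rehydrated. Stained with haematoxylin (3–5 min), differentiated and blued, counterstained with eosin (15 s), then dehydrated, cleared and mounted in neutral balsam. Imaged by light microscopy.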

MRSA QLH-2022-718 = test: Bacterial resistance development, serial passage; format: cell-based, Staphylococcus aureus; settings: for MIC: Staphylococcus aureus, MRSA

Row | Molecule | fold increase in MIC after 20 passages (CRAB QLH-2022-637) [fold] | kidney tissue histology, in words [1] | MIC (MRSA QLH-2022-718; read-out: MIC after 18 passages) [mg/L] | MIC (MRSA QLH-2022-718; read-out: MIC at the first passage) [mg/L] | fold increase in MIC after 18 passages (MRSA QLH-2022-718; serial passage at 0.5-fold MIC) [fold]
1 | polymyxin B | 32 | A small amount of venous stasis |  |  | 
2 | CN[C@H](CC(C)C)C(=O)N[C@H]1C(=O)N[C@@H](CC(N)=O)C(=O)N[C@H]2C(=O)N[C@H]3C(=O)N[C@H](C(=O)N[C@H](C(=O)O)c4cc(O)cc(O)c4-c4cc3ccc4O)[C@H](O)c3ccc(c(Cl)c3)Oc3cc2cc(c3O[C@@H]2O[C@H](CO)[C@@H](O)[C@H](O)[C@H]2O[C@H]2C[C@](C)(N)[C@H](O)[C@H](C)O2)Oc2ccc(cc2Cl)[C@H]1O [vancomycin] |  | histopathological changes: cytoplasmic rarefaction and pale staining | ≥ 64 | 0.5 (≈ 0.345 µM) | ≥ 128
